Results: ChEMBL document CHEMBL3102735, “Enhancing the pharmacodynamic profile of a class of selective COX-2 inhibiting nitric oxide donors” (Bioorg Med Chem, 2014)
Active and inactive are the calls of the source. The rule behind the calls is not given here.

How the values were obtained:
[1] = target: T1, Prostaglandin G/H synthase 1 (Mus musculus, UniProt P22437); assay: Inhibition of COX-1 in mouse J774 cells using arachidonic acid as substrate assessed as inhibition of prostaglandin E2 production preincubated for 15 mins followed by substrate addition measured after 30 mins by RIA; assay type: cell-based
T1 sequence (P22437 whole entry): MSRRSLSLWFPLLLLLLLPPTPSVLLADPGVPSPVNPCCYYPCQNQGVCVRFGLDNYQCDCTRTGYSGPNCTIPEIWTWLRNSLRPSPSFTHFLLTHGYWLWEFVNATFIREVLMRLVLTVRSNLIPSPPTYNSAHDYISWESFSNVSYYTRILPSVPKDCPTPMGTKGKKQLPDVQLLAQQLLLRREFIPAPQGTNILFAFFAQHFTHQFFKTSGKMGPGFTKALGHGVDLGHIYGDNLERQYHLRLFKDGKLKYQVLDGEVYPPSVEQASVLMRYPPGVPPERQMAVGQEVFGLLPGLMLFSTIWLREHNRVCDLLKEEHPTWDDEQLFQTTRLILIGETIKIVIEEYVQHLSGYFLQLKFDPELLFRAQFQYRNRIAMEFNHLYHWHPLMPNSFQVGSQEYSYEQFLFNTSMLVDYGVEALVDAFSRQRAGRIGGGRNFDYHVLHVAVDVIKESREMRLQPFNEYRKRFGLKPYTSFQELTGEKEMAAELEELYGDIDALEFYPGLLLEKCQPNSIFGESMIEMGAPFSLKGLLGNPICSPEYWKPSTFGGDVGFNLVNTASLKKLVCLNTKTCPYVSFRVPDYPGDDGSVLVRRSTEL
How it was run: (§1)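 J774 murine macrophages pretreated 15 min with compound (10 µM; lower concentrations 0.01–1 µM where needed), then incubated 30 min at 37 °C with 15 µM arachidonic acid; supernatant PGE2 measured by RIA. Triplicate wells, mean of three experiments of percent inhibition versus control; IC50 by sigmoidal fit.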

[2] = system: J774; assay: Selectivity index, ratio of IC50 for COX-1 to IC50 for COX-2 in mouse J774 cells; assay type: cell-based
How it was run: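 J774 macrophages stimulated 24 h with E. coli LPS (10 µg/mL) to induce COX-2, with or without compound (0.01–10 µM); supernatant PGE2 by RIA. Triplicate wells, three experiments, percent inhibition versus control, IC50 by sigmoidal fit; selectivity as COX-1/COX-2 IC50 ratio.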

[3] = target: T2, Prostaglandin G/H synthase 2 (Mus musculus, UniProt Q05769); assay: Inhibition of LPS-induced COX-2 in mouse J774 cells using arachidonic acid as substrate assessed as inhibition of prostaglandin E2 production preincubated for 15 mins followed by substrate addition measured after 30 mins by RIA; assay type: cell-based
T2 sequence (Q05769 whole entry): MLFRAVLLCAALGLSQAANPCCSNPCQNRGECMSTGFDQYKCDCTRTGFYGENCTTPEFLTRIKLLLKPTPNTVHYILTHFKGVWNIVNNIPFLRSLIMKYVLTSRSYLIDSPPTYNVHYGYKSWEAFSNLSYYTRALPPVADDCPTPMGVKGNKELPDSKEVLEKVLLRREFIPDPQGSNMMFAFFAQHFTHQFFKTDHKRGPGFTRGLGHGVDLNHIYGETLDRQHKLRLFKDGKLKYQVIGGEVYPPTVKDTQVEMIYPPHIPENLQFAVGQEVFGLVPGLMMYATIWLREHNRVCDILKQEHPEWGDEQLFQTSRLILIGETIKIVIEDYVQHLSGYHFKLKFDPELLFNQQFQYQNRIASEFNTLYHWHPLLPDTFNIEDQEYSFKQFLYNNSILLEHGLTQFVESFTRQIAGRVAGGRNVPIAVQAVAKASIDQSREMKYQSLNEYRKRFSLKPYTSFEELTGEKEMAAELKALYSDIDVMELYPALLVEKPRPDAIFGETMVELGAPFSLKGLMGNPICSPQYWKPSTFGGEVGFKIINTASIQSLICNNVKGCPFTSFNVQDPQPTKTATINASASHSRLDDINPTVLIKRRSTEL

[4] = target: T3, Prostaglandin G/H synthase 1 (Mus musculus) (UniProt P22437); assay: Inhibition of COX-1 in mouse J774 cells using arachidonic acid as substrate assessed as inhibition of prostaglandin E2 production at 10 uM preincubated for 15 mins followed by substrate addition measured after 30 mins by RIA; assay type: cell-based; how it was run: as §1
T3 sequence (whole entry): T1 sequence (P22437 whole entry)

[5] = target: T4, Prostaglandin G/H synthase 2 (Mus musculus) (UniProt Q05769); assay: Inhibition of LPS-induced COX-2 in mouse J774 cells using arachidonic acid as substrate assessed as inhibition of prostaglandin E2 production at 10 uM preincubated for 15 mins followed by substrate addition measured after 30 mins by RIA; assay type: cell-based
T4 sequence (whole entry): T2 sequence (Q05769 whole entry)

[6] = system: Mus musculus; assay: Analgesic activity in Swiss albino mouse assessed as reduction of acetic acid-induced writhing at 10 mg/kg, po measured every 10 mins after 5 mins of administration relative to control; assay type: functional; design: scale not given: the % may be the effect or the level left
How it was run: (§2)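 Male Swiss albino mice (23–25 g), compound given orally in CMC vehicle; writhing induced by 0.6% acetic acid (10 mL/kg) ip. Stretching movements counted for 10 min, starting 5 min after administration; percent reduction versus CMC-treated animals.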

[7] = system: Mus musculus; assay: Analgesic activity in po dosed Swiss albino mouse assessed as reduction of acetic acid-induced writhing measured every 10 mins after 5 mins of administration; assay type: functional, organism-based; how it was run: as §2
[8] = system: Mus musculus; assay: Analgesic activity in Swiss albino mouse assessed as reduction of acetic acid-induced writhing at 40 mg/kg, po measured every 10 mins after 5 mins of administration relative to control; assay type: functional; design: scale not given: the % may be the effect or the level left; how it was run: as §2
[9] = system: Mus musculus; assay: Analgesic activity in Swiss albino mouse assessed as reduction of acetic acid-induced writhing at 20 mg/kg, po measured every 10 mins after 5 mins of administration relative to control; assay type: functional; design: scale not given: the % may be the effect or the level left; how it was run: as §2
[10] = Metabolic stability in Sprague-Dawley rat plasma assessed as compound remaining after 120 mins by LC-MS/MS analysis; assay type: ADME, cell-free; settings: read-out: Stability
How it was run: (§3)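 Compound (12 µL of 1 mM DMSO solution into 588 µL medium) incubated in PBS pH 7.4, pepsin-free SGF pH 1.5, or EDTA rat plasma. Aliquots taken at 0, 30, 60, 120 min and quenched with ice-cold acetonitrile containing internal standard; parent remaining as percent.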

[11] = Metabolic stability in Sprague-Dawley rat plasma assessed as compound remaining after 30 mins by LC-MS/MS analysis; assay type: ADME, cell-free; settings: read-out: Stability; how it was run: as §3
[12] = Stability of the compound in phosphate buffer saline assessed as compound remaining at pH 7.4 after 60 mins by LC-MS/MS analysis; assay type: physicochemical; settings: read-out: Stability
How it was run: (§4)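 1 mM DMSO stock added to 0.01 M PBS (pH 7.4) or 0.05 M simulated gastric fluid without pepsin (pH 1.5 with HCl); incubated in hybridisation oven; aliquots at 0, 30, 60, 120 min quenched with ice-cold acetonitrile containing internal standard; parent remaining (%) measured.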

[13] = system: Thoracic aorta; assay: Ex vivo vasorelaxant activity in Wistar rat endothelium thoracic aortic ring assessed as reduction of KCl-induced contraction at 0.001 uM to 10 uM relative to control; assay type: functional
How it was run: (§5)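 Endothelium-denuded thoracic aortic rings from male Wistar rats (250–350 g) in oxygenated Tyrode-type buffer at 37 °C, isometric tension recording. Rings precontracted with 30 mM KCl, then 3-fold increasing compound concentrations (1 nM–10 µM) added, also with 1 µM ODQ preincubated. Emax as % of KCl tone; pIC50; mean ± SE of 6–10 experiments.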

[14] = Stability of the compound in simulated gastric fluid assessed as compound remaining at pH 1.5 after 60 mins by LC-MS/MS analysis; assay type: physicochemical; settings: read-out: Stability; how it was run: as §4
[15] = Stability of the compound in simulated gastric fluid assessed as compound remaining at pH 1.5 after 120 mins by LC-MS/MS analysis; assay type: physicochemical; settings: read-out: Stability; how it was run: as §4
[16] = Stability of the compound in simulated gastric fluid assessed as compound remaining at pH 1.5 after 30 mins by LC-MS/MS analysis; assay type: physicochemical; settings: read-out: Stability; how it was run: as §4
[17] = Metabolic stability in Sprague-Dawley rat plasma assessed as compound remaining after 60 mins by LC-MS/MS analysis; assay type: ADME, cell-free; settings: read-out: Stability; how it was run: as §3
[18] = Stability of the compound in phosphate buffer saline assessed as compound remaining at pH 7.4 after 30 mins by LC-MS/MS analysis; assay type: physicochemical; settings: read-out: Stability; how it was run: as §4
[19] = Stability of the compound in phosphate buffer saline assessed as compound remaining at pH 7.4 after 120 mins by LC-MS/MS analysis; assay type: physicochemical; settings: read-out: Stability; how it was run: as §3
[20] = system: Thoracic aorta; assay: Ex vivo vasorelaxant activity in Wistar rat endothelium thoracic aortic ring assessed as reduction of KCl-induced contraction in presence of guanylate cyclase inhibitor ODQ; assay type: functional; how it was run: as §5

Row | IC50 [1] | inhibition [4] | inhibition [5] | Structure (SMILES) | Ratio IC50 [2] | IC50 [3] | Activity [6] | Activity [7] | Activity [8] | Activity [9] | remaining at 2 h [10] | remaining at 0.5 h [11] | remaining at 1 h [12] | Emax [13] | remaining at 1 h [14] | remaining at 2 h [15] | remaining at 0.5 h [16] | remaining at 1 h [17] | remaining at 0.5 h [18] | remaining at 2 h [19] | Activity [20]
1 | > 10000 nM | 17% | 100% | Cc1c(CC(=O)NCCCO)cc(-c2ccc(S(C)(=O)=O)cc2)n1-c1cccc(F)c1 | > 222 | 45 nM | – | – | – | – | – | – | – | – | – | – | – | – | – | – | –
2 | > 10000 nM | 23% | 100% | Cc1c(CC(=O)NC(CO)C(=O)O)cc(-c2ccc(S(C)(=O)=O)cc2)n1-c1cccc(F)c1 (racemic) | > 167 | 68 nM | – | – | – | – | – | – | – | – | – | – | – | – | – | – | –
3 | > 10000 nM | 21% | 100% | Cc1c(CC(=O)NCCCO)cc(-c2ccc(S(C)(=O)=O)cc2)n1-c1ccc(F)cc1 | > 147 | – | – | – | – | – | – | – | – | – | – | – | – | – | – | – | –
4 | > 10000 nM | 0% | 95% | Cc1c(CC(=O)NCCO)cc(-c2ccc(S(C)(=O)=O)cc2)n1-c1cccc(F)c1 | > 34 | – | – | – | – | – | – | – | – | – | – | – | – | – | – | – | –
5 | > 10000 nM | 19% | 89% | Cc1c(CC(=O)NC(CCO)C(=O)O)cc(-c2ccc(S(C)(=O)=O)cc2)n1-c1ccc(F)cc1 (racemic) | > 16 | – | – | – | – | – | – | – | – | – | – | – | – | – | – | – | –

Row | Structure (SMILES) | IC50 [1] | inhibition [4] | inhibition [5] | Ratio IC50 [2] | IC50 [3] | Activity [6] | Activity [7] | Activity [8] | Activity [9] | remaining at 2 h [10] | remaining at 0.5 h [11] | remaining at 1 h [12] | Emax [13] | remaining at 1 h [14] | remaining at 2 h [15] | remaining at 0.5 h [16] | remaining at 1 h [17] | remaining at 0.5 h [18] | remaining at 2 h [19] | Activity [20]
6 | Cc1c(CC(=O)NC(CO)C(=O)O)cc(-c2ccc(S(C)(=O)=O)cc2)n1-c1ccc(F)cc1 (racemic) | > 10000 nM | 23% | 100% | > 62.5 | 160 nM | 27% | Dose-dependent effect | 60% | 59% | – | – | – | – | – | – | – | – | – | – | –
7 | Cc1c(CC(=O)NC(CO[N+](=O)[O-])C(=O)O)cc(-c2ccc(S(C)(=O)=O)cc2)n1-c1cccc(F)c1 (racemic) | > 10000 nM | 0% | 100% | > 71 | 140 nM | 12% | Dose-dependent effect | 50% | 47% | 28.6% | 71.4% | 50% | 18% | 93.8% | 87.5% | 100% | 57.1% | 75% | 37.5% | inactive
